Test [1] in a line: Selectivity index, ratio of IC50 for ovine COX1 to IC50 for human recombinant COX2.
For test [2], the target named is T1, Prostaglandin G/H synthase 1 (Ovis aries, UniProt P05979).
T1 sequence (P05979 whole entry): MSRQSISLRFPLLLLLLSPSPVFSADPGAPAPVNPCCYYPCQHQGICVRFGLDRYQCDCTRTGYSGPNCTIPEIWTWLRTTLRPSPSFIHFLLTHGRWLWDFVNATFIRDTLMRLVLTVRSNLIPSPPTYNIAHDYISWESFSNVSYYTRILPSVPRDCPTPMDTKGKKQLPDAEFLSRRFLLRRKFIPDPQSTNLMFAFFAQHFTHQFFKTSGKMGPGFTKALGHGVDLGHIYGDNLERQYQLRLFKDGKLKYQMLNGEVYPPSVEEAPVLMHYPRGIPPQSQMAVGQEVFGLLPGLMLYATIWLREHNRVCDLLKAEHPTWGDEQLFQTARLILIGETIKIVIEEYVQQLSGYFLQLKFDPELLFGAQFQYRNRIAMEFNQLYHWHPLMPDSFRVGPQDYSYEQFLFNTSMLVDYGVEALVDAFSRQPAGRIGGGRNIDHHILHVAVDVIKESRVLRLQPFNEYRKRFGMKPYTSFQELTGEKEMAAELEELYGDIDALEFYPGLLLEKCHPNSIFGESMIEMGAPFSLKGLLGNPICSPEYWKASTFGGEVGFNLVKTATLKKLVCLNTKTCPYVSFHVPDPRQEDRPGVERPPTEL
Kind of test: Inhibition of ovine COX1 assessed as inhibition of PGF2alpha production from PGH2 by enzyme immuno assay. An outline of the steps:
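Ovine COX-1 in Tris-HCl buffer, pH 8.0, with heme, preincubated 10 min at 37 °C. Arachidonic acid started the reaction, which was stopped after 2 min with 1 M HCl. PGH₂ was reduced to PGF2α with stannous chloride, and PGF2α was quantified by competitive EIA with an AChE tracer and Ellman's reagent. IC50 came from concentration–inhibition curves, duplicate determinations.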

Test [3] has as its target T2, Prostaglandin G/H synthase 2 (Homo sapiens, UniProt P35354).
T2 sequence (P35354 whole entry): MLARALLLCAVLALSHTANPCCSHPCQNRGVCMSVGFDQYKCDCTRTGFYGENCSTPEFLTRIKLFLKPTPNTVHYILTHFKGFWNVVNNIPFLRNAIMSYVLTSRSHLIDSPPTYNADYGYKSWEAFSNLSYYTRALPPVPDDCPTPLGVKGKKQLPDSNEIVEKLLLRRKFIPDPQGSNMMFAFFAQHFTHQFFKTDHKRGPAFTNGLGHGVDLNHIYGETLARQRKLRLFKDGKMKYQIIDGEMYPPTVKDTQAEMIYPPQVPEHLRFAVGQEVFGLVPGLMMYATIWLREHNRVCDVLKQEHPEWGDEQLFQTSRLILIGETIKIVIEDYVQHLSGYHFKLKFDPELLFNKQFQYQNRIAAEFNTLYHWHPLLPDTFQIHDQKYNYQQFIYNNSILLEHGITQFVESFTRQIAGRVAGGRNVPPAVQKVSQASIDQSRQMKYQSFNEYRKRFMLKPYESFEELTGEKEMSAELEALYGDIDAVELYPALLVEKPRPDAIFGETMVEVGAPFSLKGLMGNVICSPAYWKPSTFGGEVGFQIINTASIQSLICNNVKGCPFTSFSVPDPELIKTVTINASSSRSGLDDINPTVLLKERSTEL
Kind of test: Inhibition of human recombinant COX2 assessed as inhibition of PGF2alpha production from PGH2 by enzyme immunoassay.

One may read the IC50 as the midpoint of a concentration-inhibition curve.

For the compound `NS(=O)(=O)c1ccc(NN2C(=O)CSC2c2ccc(F)cc2)cc1` (stereo not given), the Ratio IC50 in test [1] came to 0.67. For the same compound, the results for the IC50 in test [2] and in test [3] were 42.1 µM and 63 µM, respectively.
The corresponding values for `NS(=O)(=O)c1ccc(NN2C(=O)CSC2c2ccccc2)cc1` (stereo not given) are 1.23, 96.4 µM and 78.2 µM.
Consider `Cc1ccc(C2SCC(=O)N2Nc2ccc(S(N)(=O)=O)cc2)cc1` (stereo not given), for which, in test [1], the Ratio IC50 came to 3.49. Besides, the IC50 stood at 85.5 µM in test [2] and 24.5 µM in test [3].
For `NS(=O)(=O)c1ccc(NN2C(=O)CSC2c2ccc(C(F)(F)F)cc2)cc1` (stereo not given), the Ratio IC50 in test [1] was found to be 1.05. The results for the IC50 in test [2] and in test [3] were 54.5 µM and 51.8 µM, respectively.
The corresponding values for `Cc1ccc(C2SCC(=O)N2Nc2ccc(S(C)(=O)=O)cc2)cc1` (stereo not given) are 7.27, 105 µM and 14.4 µM.
For the compound `CS(=O)(=O)c1ccc(NN2C(=O)CSC2c2ccc(Cl)cc2)cc1` (stereo not given), the Ratio IC50 in test [1] is 0.68. Further, the IC50 in test [2] is 83 µM; in test [3], 122 µM.
Take `CS(=O)(=O)c1ccc(NN2C(=O)CSC2c2ccc(C(F)(F)F)cc2)cc1` (stereo not given): in test [1], the Ratio IC50 worked out at 1.61. In addition, the IC50 in test [2] stood at 61.1 µM; in test [3], 37.8 µM.
The corresponding values for `NS(=O)(=O)c1ccc(NN2C(=O)CSC2c2ccc(Cl)cc2)cc1` (stereo not given) are 0.85, 38.9 µM and 45.5 µM.
For `CS(=O)(=O)c1ccc(NN2C(=O)CSC2c2ccccc2)cc1` (stereo not given), the Ratio IC50 in test [1] is 3.16. Besides, the half-inhibitory concentration (IC50) turned out to be 63.2 µM in test [2] and 20 µM in test [3].
The matching figures for `CS(=O)(=O)c1ccc(NN2C(=O)CSC2c2ccc(F)cc2)cc1` (stereo not given): 1.38, 62.7 µM and 45.4 µM.
